Key:
Experiment in all cases: NCI-60 single-dose antiproliferative screen
Assay type in all cases: cell-based
[1] = tested on: CCRF-CEM; conditions: Homo sapiens, 48 h, read-out: growth percent
Method in brief: (§1)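 NCI-60 protocol. Lines were grown in RPMI 1640 with 5% FBS and 2 mM L-glutamine, plated and incubated 24 h at 37 °C; time-zero plates were TCA-fixed. The test compound was dissolved in DMSO, diluted in medium with 50 μg/mL gentamicin and given once at a final 10^-5 M (DMSO control) for 48 h. Cells were fixed with cold TCA (1 h, 4 °C) and stained with 0.4% SRB in 1% acetic acid for 10 min. Dye was dissolved in 10 mM Trizma base and read at 515 nm. Growth percent was calculated from time-zero, test and control ODs.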

[2] = tested on: K-562; conditions: Homo sapiens, K562, 48 h, read-out: growth percent
Method in brief: as §1

[3] = tested on: MOLT-4; conditions: Homo sapiens, MOLT-4, 48 h, read-out: growth percent
Method in brief: as §1

[4] = tested on: SR; conditions: Homo sapiens, 48 h, read-out: growth percent
Method in brief: (§2)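 Cells grown in RPMI 1640 with 5% FBS and 2 mM L-glutamine, plated and held 24 h at 37 °C; time-zero plates TCA-fixed. DMSO stocks were diluted in gentamicin-containing medium to a final 10^-5 M, with a DMSO-only control. Exposure 48 h, 5% CO2. Adherent cells TCA-fixed 1 h at 4 °C, stained with 0.4% SRB, solubilised in 10 mM Trizma base, read at 515 nm. Growth percent derived from ODtzero, ODtest and ODctrl.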

[5] = tested on: A549/ATCC; conditions: Homo sapiens, A549, 48 h, read-out: growth percent
Method in brief: as §1

[6] = tested on: EKVX; conditions: Homo sapiens, 48 h, read-out: growth percent
Method in brief: as §1

[7] = tested on: HOP-92; conditions: Homo sapiens, HOP-92, 48 h, read-out: growth percent
Method in brief: as §1

[8] = tested on: NCI-H460; conditions: Homo sapiens, NCI-H460, 48 h, read-out: growth percent
Method in brief: as §1

[9] = tested on: COLO205; conditions: Homo sapiens, COLO 205, 48 h, read-out: growth percent
Method in brief: as §1

[10] = tested on: HCT-15; conditions: Homo sapiens, HCT-15, 48 h, read-out: growth percent
Method in brief: as §1

[11] = tested on: KM12; conditions: Homo sapiens, KM12, 48 h, read-out: growth percent
Method in brief: as §1

[12] = tested on: SW-620; conditions: Homo sapiens, SW-620, 48 h, read-out: growth percent
Method in brief: as §2

[13] = tested on: SF-268; conditions: Homo sapiens, SF-268, 48 h, read-out: growth percent
Method in brief: as §1

[14] = tested on: SF-539; conditions: Homo sapiens, SF-539, 48 h, read-out: growth percent
Method in brief: as §2

[15] = tested on: SNB-19; conditions: Homo sapiens, SNB-19, 48 h, read-out: growth percent
Method in brief: as §2

[16] = tested on: SNB-75; conditions: Homo sapiens, SNB-75, 48 h, read-out: growth percent
Method in brief: as §2

[17] = tested on: U251; conditions: Homo sapiens, U-251, 48 h, read-out: growth percent
Method in brief: as §2

[18] = tested on: MALME-3M; conditions: Homo sapiens, 48 h, read-out: growth percent
Method in brief: as §1

[19] = tested on: M14; conditions: Homo sapiens, M14, 48 h, read-out: growth percent
Method in brief: as §1

[20] = tested on: MDA-MB-435; conditions: Homo sapiens, MDA-MB-435, 48 h, read-out: growth percent
Method in brief: as §1

[21] = tested on: SK-MEL-2; conditions: Homo sapiens, SK-MEL-2, 48 h, read-out: growth percent
Method in brief: as §2

[22] = tested on: SK-MEL-28; conditions: Homo sapiens, SK-MEL-28, 48 h, read-out: growth percent
Method in brief: as §2

[23] = tested on: SK-MEL-5; conditions: Homo sapiens, SK-MEL-5, 48 h, read-out: growth percent
Method in brief: as §2

[24] = tested on: UACC-257; conditions: Homo sapiens, UACC-257, 48 h, read-out: growth percent
Method in brief: as §2

[25] = tested on: OVCAR-4; conditions: Homo sapiens, OVCAR-4, 48 h, read-out: growth percent
Method in brief: as §1

[26] = tested on: OVCAR-5; conditions: Homo sapiens, OVCAR-5, 48 h, read-out: growth percent
Method in brief: as §1

[27] = tested on: OVCAR-8; conditions: Homo sapiens, OVCAR-8, 48 h, read-out: growth percent
Method in brief: as §1

[28] = tested on: SK-OV-3; conditions: Homo sapiens, SK-OV-3, 48 h, read-out: growth percent
Method in brief: as §2

[29] = tested on: SN12C; conditions: Homo sapiens, 48 h, read-out: growth percent
Method in brief: as §2

[30] = tested on: TK-10; conditions: Homo sapiens, TK-10, 48 h, read-out: growth percent
Method in brief: as §2

[31] = tested on: UO-31; conditions: Homo sapiens, UO-31, 48 h, read-out: growth percent
Method in brief: as §2

[32] = tested on: MDA-MB-231 ATCC; conditions: Homo sapiens, MDA-MB-231, 48 h, read-out: growth percent
Method in brief: as §1

[33] = tested on: HS 578T; conditions: Homo sapiens, 48 h, read-out: growth percent
Method in brief: as §1

[34] = tested on: BT-549; conditions: Homo sapiens, BT-549, 48 h, read-out: growth percent
Method in brief: as §1

[35] = tested on: T-47D; conditions: Homo sapiens, T47D, 48 h, read-out: growth percent
Method in brief: as §2

[36] = tested on: MDA-MB-468; conditions: Homo sapiens, MDA-MB-468, 48 h, read-out: growth percent
Method in brief: as §1

SMILES	activity at 10 µM [1] [%]	activity at 10 µM [2] [%]	activity at 10 µM [3] [%]	activity at 10 µM [4] [%]	activity at 10 µM [5] [%]	activity at 10 µM [6] [%]	activity at 10 µM [7] [%]	activity at 10 µM [8] [%]	activity at 10 µM [9] [%]	activity at 10 µM [10] [%]	activity at 10 µM [11] [%]	activity at 10 µM [12] [%]	activity at 10 µM [13] [%]	activity at 10 µM [14] [%]	activity at 10 µM [15] [%]	activity at 10 µM [16] [%]	activity at 10 µM [17] [%]	activity at 10 µM [18] [%]	activity at 10 µM [19] [%]	activity at 10 µM [20] [%]	other results
COc1cc(CNC(=O)CCCC/C=C/C(C)C)ccc1OCc1cn(-c2ccc(Cl)cc2)nn1 [14a, (E)-N-(4-((1-(4-Chlorophenyl)-1H-1,2,3-triazol-4-yl)methoxy)-3-methoxybenzyl)-8-methylnon-6-enamide]	72.4	66.7	82	73.5	85.3	72	77.1	79.9	108	91.8	95.6	88.7	84	87.1	87.7	76.4	86.9	97.8	90.6	99.3	activity at 10 µM [21]: 102%; activity at 10 µM [22]: 106%; activity at 10 µM [23]: 77.6%; activity at 10 µM [24]: 91.6%; activity at 10 µM [25]: 82.6%; activity at 10 µM [26]: 100%; activity at 10 µM [27]: 79%; activity at 10 µM [28]: 91.6%; activity at 10 µM [29]: 80.2%; activity at 10 µM [30]: 99.3%; activity at 10 µM [31]: 76.6%; activity at 10 µM [32]: 79.5%; activity at 10 µM [33]: 90.3%; activity at 10 µM [34]: 86.8%; activity at 10 µM [35]: 71%; activity at 10 µM [36]: 64.9%
COc1cc(CNC(=O)CCCC/C=C/C(C)C)ccc1OCc1cn(-c2cccc(Cl)c2)nn1 [14b, (E)-N-(4-((1-(3-Chlorophenyl)-1H-1,2,3-triazol-4-yl)methoxy)-3-methoxybenzyl)-8-methylnon-6-enamide]	87.3	84.9	92.8	85.6	82.9	80.8	62.4	84.1	102	91.3	98.6	92.8	82.5	82	60	75.8	69.1	98.7	94.1	98.6	activity at 10 µM [21]: 86.7%; activity at 10 µM [22]: 106%; activity at 10 µM [23]: 91.2%; activity at 10 µM [24]: 90.1%; activity at 10 µM [25]: 67.2%; activity at 10 µM [26]: 99.8%; activity at 10 µM [27]: 57.2%; activity at 10 µM [28]: 78.8%; activity at 10 µM [29]: 84.2%; activity at 10 µM [30]: 106%; activity at 10 µM [31]: 72.2%; activity at 10 µM [32]: 64.8%; activity at 10 µM [33]: 74.8%; activity at 10 µM [34]: 99.3%; activity at 10 µM [35]: 81.1%; activity at 10 µM [36]: 74.7%
COc1cc(CNC(=O)CCCC/C=C/C(C)C)ccc1OCc1cn(-c2ccccc2Cl)nn1 [14c, (E)-N-(4-((1-(2-Chlorophenyl)-1H-1,2,3-triazol-4-yl)methoxy)-3-methoxybenzyl)-8-methylnon-6-enamide]	87.9	76.8	81	68.5	84.3	82.1	80.1	101	106	94.1	97.7	100	87.8	104	89.7	87.3	85.7	107	92.6	103	activity at 10 µM [21]: 91%; activity at 10 µM [22]: 106%; activity at 10 µM [23]: 89.8%; activity at 10 µM [24]: 87.9%; activity at 10 µM [25]: 87.9%; activity at 10 µM [26]: 104%; activity at 10 µM [27]: 89.6%; activity at 10 µM [28]: 91.3%; activity at 10 µM [29]: 94.5%; activity at 10 µM [30]: 94.6%; activity at 10 µM [31]: 75.2%; activity at 10 µM [32]: 80.8%; activity at 10 µM [33]: 97.2%; activity at 10 µM [34]: 90.8%; activity at 10 µM [35]: 74.3%; activity at 10 µM [36]: 88.2%
COc1cc(CNC(=O)CCCC/C=C/C(C)C)ccc1OCc1cn(-c2ccc(Cl)c(Cl)c2)nn1 [14d, (E)-N-(4-((1-(3,4-Dichlorophenyl)-1H-1,2,3-triazol-4-yl)methoxy)-3-methoxybenzyl)-8-methylnon-6-enamide]	84.7	77.1	86.4	78.9	85.9	76.2	78.7	101	111	93.6	100	96.1	93.3	96.1	87.3	79.1	91.9	105	92.7	94.2	activity at 10 µM [21]: 108%; activity at 10 µM [22]: 104%; activity at 10 µM [23]: 81.6%; activity at 10 µM [24]: 89.2%; activity at 10 µM [25]: 69.5%; activity at 10 µM [26]: 102%; activity at 10 µM [27]: 91%; activity at 10 µM [28]: 97.2%; activity at 10 µM [29]: 113%; activity at 10 µM [30]: 88.6%; activity at 10 µM [31]: 103%; activity at 10 µM [32]: 87.3%; activity at 10 µM [33]: 84%; activity at 10 µM [34]: 91.8%; activity at 10 µM [35]: 87%; activity at 10 µM [36]: 71.6%

From article PMC9476207 (ACS Omega, 2022)
